Assay results taken from ChEMBL document CHEMBL3792333, “The discovery of indole derivatives as novel hepatitis C virus inhibitors” (Eur J Med Chem, 2016).
pEC50: −log10 of the molar value. Calls of active or inactive are those of the source. The calls are words filed in the database; no cut-off is given here.

Key:
[1] = Cytotoxicity against human Huh7.5.1 cells infected with Hepatitis C virus JFH-1 measured 48 hrs post infection by luciferase reporter gene assay; type: cell-based, Huh-7
Procedure, shortened: (§1)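 Huh7.5.1 cells were seeded and grown 24 h at 37 °C, 5% CO₂. They were then treated with serially diluted compound and infected with Renilla luciferase-linked HCV(JFH-1) reporter virus. Luminescence was read at 48 hpi, and EC₅₀ and CC₅₀ were derived from it. SI is CC₅₀/EC₅₀. Results are the mean of three independent experiments with SD.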

[2] = Selectivity index, ratio of CC50 for human Huh7.5.1 cells infected with Hepatitis C virus JFH-1 to EC50 for Hepatitis C virus JFH-1 infected in human Huh7.5.1 cells; type: toxicity, cell-based, Huh-7; conditions: read-out: Ratio CC50/EC50; procedure, shortened: as §1
Hepatitis C virus [3] = test: Antiviral activity against Hepatitis C virus JFH-1 infected in human Huh7.5.1 cells measured 48 hrs post infection by luciferase reporter gene assay; type: functional, organism-based, Hepacivirus hominis; conditions: JFH-1, Huh-7, 48 h; procedure, shortened: as §1
Hepatitis C virus [4] = test: Antiviral activity against Hepatitis C virus JFH-1 infected in human Huh7.5.1 cells assessed as inhibition of viral entry at 2 uM treated 1 hr post infection incubated for 24 hrs by luciferase reporter gene assay; type: functional, organism-based; conditions: Hepacivirus hominis, Huh-7
Procedure, shortened: (§2)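 Huh7.5.1 cells were seeded at 3×10⁴/well in 10% FBS-DMEM and grown overnight at 37 °C, 5% CO₂. Compound was added with 100 TCID₅₀ of HCV(JFH-1) Renilla luciferase reporter virus (0 h), or at -6 to 10 hpi. Cells were incubated 24 h at 37 °C, and luciferase activity was compared with 0.5% DMSO mock cultures.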

Hepatitis C virus [5] = test: Antiviral activity against Hepatitis C virus JFH-1 infected in human Huh7.5.1 cells assessed as inhibition of viral entry at 2 uM treated immediately after viral infection incubated for 24 hrs by luciferase reporter gene assay; type: functional, organism-based; conditions: Hepacivirus hominis, Huh-7; procedure, shortened: as §2
Hepatitis C virus [6] = test: Antiviral activity against Hepatitis C virus JFH-1 infected in human Huh7.5.1 cells assessed as inhibition of viral RNA replication at 2 uM treated 2 to 10 hrs post infection incubated for 24 hrs by luciferase reporter gene assay; type: functional, organism-based; conditions: Hepacivirus hominis, Huh-7; procedure, shortened: as §2
Hepatitis C virus [7] = test: Antiviral activity against Hepatitis C virus JFH-1 infected in human Huh7.5.1 cells assessed as inhibition of viral entry at 2 uM treated 2 to 6 hrs prior infection incubated for 24 hrs by luciferase reporter gene assay; type: functional, organism-based; conditions: Hepacivirus hominis, Huh-7; procedure, shortened: as §2
Hepatitis C virus [8] = test: Antiviral activity against Hepatitis C virus JFH-1 infected in human Huh7.5.1 cells assessed as inhibition of viral RNA replication at 5 uM treated 2 to 10 hrs post infection incubated for 24 hrs by luciferase reporter gene assay; type: functional, organism-based; conditions: Hepacivirus hominis, Huh-7; procedure, shortened: as §2
Hepatitis C virus [9] = test: Antiviral activity against Hepatitis C virus JFH-1 infected in human Huh7.5.1 cells assessed as inhibition of viral entry at 5 uM treated 1 hr post infection incubated for 24 hrs by luciferase reporter gene assay; type: functional, organism-based; conditions: Hepacivirus hominis, Huh-7; procedure, shortened: as §2
Hepatitis C virus [10] = test: Antiviral activity against Hepatitis C virus JFH-1 infected in human Huh7.5.1 cells assessed as inhibition of viral entry at 5 uM treated immediately after viral infection incubated for 24 hrs by luciferase reporter gene assay; type: functional, organism-based; conditions: Hepacivirus hominis, Huh-7; procedure, shortened: as §2
Hepatitis C virus [11] = test: Antiviral activity against Hepatitis C virus JFH-1 infected in human Huh7.5.1 cells assessed as inhibition of viral entry at 5 uM treated 2 to 6 hrs prior infection incubated for 24 hrs by luciferase reporter gene assay; type: functional, organism-based; conditions: Hepacivirus hominis, Huh-7; procedure, shortened: as §2

Row | pEC50 (Hepatitis C virus [3]) | SMILES | CC50 at 48 h [1] | selectivity ratio [2] | further results
1 | 4.66 | CC1=NN(c2ccccc2)C(=O)/C1=C/c1cn(CC(O)CN2CCOCC2)c2ccccc12 (racemic) | > 50 µM | > 2.29 | 
2 | 5.23 | CC1=NN(c2cccc(F)c2)C(=O)/C1=C/c1cn(C[C@@H](O)CNCCCN2CCOCC2)c2ccccc12 | 23.3 µM | 3.97 | 
3 | 4.76 | CC1=NN(c2ccccc2)C(=O)/C1=C/c1cn(Cc2ccccc2)c2ccccc12 | > 50 µM | > 2.88 | 
4 | 6.04 | CC1=NN(c2cccc(F)c2)C(=O)/C1=C/c1cn(CC(O)CNCCCN2CCOCC2)c2ccccc12 (racemic) | 21.5 µM | 23.3 | 
5 | 5.69 | CC1=NN(c2ccccc2)C(=O)/C1=C/c1cn(CC(O)CNCCCCN2CCOCC2)c2ccccc12 (racemic) | 8.13 µM | 4 | 
6 | 5.74 | CC1=NN(c2ccc(C)cc2)C(=O)/C1=C/c1cn(CC(O)CNCCCN2CCOCC2)c2ccccc12 (racemic) | 36.2 µM | 19.8 | 
7 | 5.99 | CC1=NN(c2ccc(F)cc2)C(=O)/C1=C/c1cn(CC(O)CNCCCN2CCOCC2)c2ccccc12 (racemic) | 46.5 µM | 45.6 | inhibition (Hepatitis C virus [4]): Active; inhibition (Hepatitis C virus [5]): Active; inhibition (Hepatitis C virus [6]): inactive; inhibition (Hepatitis C virus [7]): Active
8 | 4.61 | CC1=NN(c2ccccc2)C(=O)/C1=C/c1c[nH]c2ccccc12 | > 50 µM | > 2.03 | 
9 | 5.23 | CC1=NN(c2cccc(C(F)(F)F)c2)C(=O)/C1=C/c1cn(CC2CO2)c2ccccc12 (centres undefined) | 25.1 µM | 4.23 | 
10 | 5.33 | CC1=NN(c2ccc(C(F)(F)F)cc2)C(=O)/C1=C/c1cn(CC(O)CNCCCN2CCOCC2)c2ccccc12 (racemic) | 11.3 µM | 2.44 | 
11 | 5.09 | CC1=NN(c2ccccc2)C(=O)/C1=C/c1cn(C[C@@H](O)CNCCCN2CCOCC2)c2ccccc12 | 21.5 µM | 2.67 | 
12 | < 4.30 | CCCCN(CCCC)CC(O)Cn1cc(/C=C2/C(=O)N(c3ccccc3)N=C2C)c2ccccc21 (racemic) | > 50 µM |  | 
13 | < 4.30 | CC1=NN(C)C(=O)/C1=C/c1cn(CC2CO2)c2ccccc12 (centres undefined) | > 50 µM |  | 
14 | 6.14 | CC1=NN(c2ccc(F)cc2)C(=O)/C1=C/c1cn(C[C@H](O)CNCCCN2CCOCC2)c2ccccc12 | > 50 µM | > 69.4 | 
15 | < 4.30 | CC1=NN(c2ccccc2)C(=O)/C1=C/c1cn(CC(O)CNCc2ccccc2)c2ccccc12 (racemic) | > 50 µM |  | 
16 | 5.29 | CC1=NN(c2ccccc2F)C(=O)/C1=C/c1cn(CC2CO2)c2ccccc12 (centres undefined) | 30.4 µM | 5.95 | 
17 | 5.17 | CC1=NN(c2ccc(Cl)cc2)C(=O)/C1=C/c1cn(CC2CO2)c2ccccc12 (centres undefined) | 35.3 µM | 5.17 | 
18 | 5.24 | CC1=NN(c2ccccc2)C(=O)/C1=C/c1cn(CC2CO2)c2ccccc12 (centres undefined) | 46.3 µM | 8.02 | inhibition (Hepatitis C virus [8]): inactive; inhibition (Hepatitis C virus [9]): Active; inhibition (Hepatitis C virus [10]): Active; inhibition (Hepatitis C virus [11]): Active

Row | pEC50 (Hepatitis C virus [3]) | SMILES | CC50 at 48 h [1] | selectivity ratio [2] | further results
19 | 5.68 | CC1=NN(c2cccc(C(F)(F)F)c2)C(=O)/C1=C/c1cn(CC(O)CNCCCN2CCOCC2)c2ccccc12 (racemic) | 17.8 µM | 8.57 | 
20 | 5.26 | CC1=NN(c2ccccc2)C(=O)/C1=C/c1cn(CC(O)CNCCN2CCOCC2)c2ccccc12 (racemic) | 42.4 µM | 7.76 | 
21 | < 4.30 | CCCCNCC(O)Cn1cc(/C=C2/C(=O)N(c3ccccc3)N=C2C)c2ccccc21 (racemic) | > 50 µM |  | 
22 | 5.90 | CC1=NN(c2ccccc2)C(=O)/C1=C/c1cn(C[C@H](O)CNCCCN2CCOCC2)c2ccccc12 | > 50 µM | > 40 | 
23 | 5.15 | CC1=NN(c2ccc(F)cc2)C(=O)/C1=C/c1cn(C[C@@H](O)CNCCCN2CCOCC2)c2ccccc12 | 34.6 µM | 4.86 | 
24 | 5.69 | COc1ccc(N2N=C(C)/C(=C\c3cn(CC4CO4)c4ccccc34)C2=O)cc1 (centres undefined) | 11.9 µM | 5.76 | 
25 | 4.67 | CC1=NN(c2ccccc2)C(=O)/C1=C/c1cn(CC2CC2)c2ccccc12 | > 50 µM | > 2.32 | 
26 | 5.47 | CC1=NN(c2ccc(Cl)cc2)C(=O)/C1=C/c1cn(CC(O)CNCCCN2CCOCC2)c2ccccc12 (racemic) | 17.5 µM | 5.12 | 
27 | 5.69 | CC1=NN(c2ccccc2)C(=O)/C1=C/c1cn(CC(O)CNCCCN2CCOCC2)c2ccccc12 (racemic) | 35.8 µM | 17.6 | 
28 | 4.67 | CC1=NN(c2ccccc2)C(=O)/C1=C/c1cn(C)c2ccccc12 | > 50 µM | > 2.36 | 
29 | 5.10 | CC1=NN(c2ccc(C(F)(F)F)cc2)C(=O)/C1=C/c1cn(CC2CO2)c2ccccc12 (centres undefined) | 40.4 µM | 5.14 | 
30 | 5.55 | CC1=NN(c2ccccc2F)C(=O)/C1=C/c1cn(CC(O)CNCCCN2CCOCC2)c2ccccc12 (racemic) | 34.2 µM | 12.3 | 
31 | 5.69 | COc1ccc(N2N=C(C)/C(=C\c3cn(CC(O)CNCCCN4CCOCC4)c4ccccc34)C2=O)cc1 (racemic) | 15.4 µM | 7.53 | 
32 | 5.51 | CC1=NN(c2ccc(C)cc2)C(=O)/C1=C/c1cn(CC2CO2)c2ccccc12 (centres undefined) | 13.2 µM | 4.24 | 
33 | 5.49 | CC1=NN(c2ccc(F)cc2)C(=O)/C1=C/c1cn(CC2CO2)c2ccccc12 (centres undefined) | > 50 µM | > 15.4 | 
34 | 6.13 | CC1=NN(c2cccc(F)c2)C(=O)/C1=C/c1cn(C[C@H](O)CNCCCN2CCOCC2)c2ccccc12 | 31.1 µM | 42 | 
35 | 5.58 | CC1=NN(c2cccc(F)c2)C(=O)/C1=C/c1cn(CC2CO2)c2ccccc12 (centres undefined) | 25.6 µM | 9.67 | 
